This is an account of results in ChEMBL document CHEMBL2440032, “Synthesis of sterically encumbered 11β-aminoprogesterone derivatives and evaluation as 11β-hydroxysteroid dehydrogenase inhibitors and mineralocorticoid receptor antagonists” (Bioorg Med Chem, 2013).

Activity calls are given as the source filed them. No cut-off for these calls is given here.

The target of test [1] is T1, Mineralocorticoid receptor (Homo sapiens, UniProt P08235).
T1 sequence (P08235 whole entry): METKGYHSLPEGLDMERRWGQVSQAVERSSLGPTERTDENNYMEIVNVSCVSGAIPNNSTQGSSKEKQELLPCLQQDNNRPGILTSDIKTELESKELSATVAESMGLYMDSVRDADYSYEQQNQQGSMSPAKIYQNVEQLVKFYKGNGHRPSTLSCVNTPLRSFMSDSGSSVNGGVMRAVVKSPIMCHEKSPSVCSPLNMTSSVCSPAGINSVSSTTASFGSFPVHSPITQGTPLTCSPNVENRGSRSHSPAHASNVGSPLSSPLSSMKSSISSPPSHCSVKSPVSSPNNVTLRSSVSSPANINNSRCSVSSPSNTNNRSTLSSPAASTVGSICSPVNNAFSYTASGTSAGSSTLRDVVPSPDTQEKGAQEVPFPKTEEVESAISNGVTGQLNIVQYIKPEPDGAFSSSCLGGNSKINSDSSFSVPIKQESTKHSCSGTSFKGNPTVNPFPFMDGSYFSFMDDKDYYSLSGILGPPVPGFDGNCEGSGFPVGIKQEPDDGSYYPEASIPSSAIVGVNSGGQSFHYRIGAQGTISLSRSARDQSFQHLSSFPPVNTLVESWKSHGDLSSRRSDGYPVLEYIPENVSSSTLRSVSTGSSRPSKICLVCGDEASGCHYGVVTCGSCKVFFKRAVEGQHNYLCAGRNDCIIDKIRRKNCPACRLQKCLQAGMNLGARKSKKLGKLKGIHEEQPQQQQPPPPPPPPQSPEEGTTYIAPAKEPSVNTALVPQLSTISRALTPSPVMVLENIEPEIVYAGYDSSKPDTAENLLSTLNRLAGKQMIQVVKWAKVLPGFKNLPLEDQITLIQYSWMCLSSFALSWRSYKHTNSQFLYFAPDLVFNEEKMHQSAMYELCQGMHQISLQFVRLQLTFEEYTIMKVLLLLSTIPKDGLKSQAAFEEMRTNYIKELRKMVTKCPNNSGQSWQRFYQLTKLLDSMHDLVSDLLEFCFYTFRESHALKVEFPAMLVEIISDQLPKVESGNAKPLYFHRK
As to the kind of experiment: (§1) Antagonist activity at human recombinant mineralocorticoid receptor expressed in HEK-293 cells after 24 hrs assessed as inhibition of aldosterone-induced receptor activity by […]. It counts as cell-based, HEK293. The procedure, abridged: (§2)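 HEK-293 cells, 150,000 per well, plated for 24 h, then calcium-phosphate transfected with pMMTV-lacZ β-galactosidase reporter, pCMV-LUC luciferase control and human MR plasmid. Cells were washed with charcoal-treated DMEM containing 10% FBS, then exposed to a range of compound concentrations with or without 10 nM aldosterone. Readout was β-galactosidase normalized to luciferase, relative to vehicle. Three independent experiments.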

The target of test [2] is T2, Mineralocorticoid receptor (Homo sapiens) (UniProt P08235).
T2 sequence (whole entry): T1 sequence (P08235 whole entry)
As to the kind of experiment: (§3) Transactivation of human recombinant mineralocorticoid receptor expressed in HEK-293 cells after 24 hrs […]. It counts as cell-based. The note with it: HEK293. The procedure, abridged: as §2

The target of test [3] is T3, 11-beta-hydroxysteroid dehydrogenase type 2 (Homo sapiens, UniProt P80365).
T3 sequence (P80365 whole entry): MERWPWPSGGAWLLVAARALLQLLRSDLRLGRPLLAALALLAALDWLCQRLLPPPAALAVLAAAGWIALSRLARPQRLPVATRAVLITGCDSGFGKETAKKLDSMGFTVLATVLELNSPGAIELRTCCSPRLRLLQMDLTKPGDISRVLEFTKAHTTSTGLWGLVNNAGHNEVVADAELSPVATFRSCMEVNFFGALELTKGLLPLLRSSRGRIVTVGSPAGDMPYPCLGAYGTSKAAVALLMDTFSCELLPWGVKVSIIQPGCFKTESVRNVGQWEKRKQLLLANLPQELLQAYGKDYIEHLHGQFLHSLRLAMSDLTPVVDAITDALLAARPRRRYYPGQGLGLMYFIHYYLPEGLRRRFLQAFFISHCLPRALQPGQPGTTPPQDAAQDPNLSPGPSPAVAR
As to the kind of experiment: Inhibition of human recombinant 11beta-HSD2 expressed in HEK293 cells assessed as inhibition of [1,2,6,7-3H]-cortisol to [3H]cortisone preincubated for 10 mins before substrate addition by scintillation counting. It counts as cell-based.

Test [4] concerns the target T4, 11-beta-hydroxysteroid dehydrogenase 1 (Homo sapiens, UniProt P28845). As to the kind of experiment: Inhibition of human recombinant 11beta-HSD1 expressed in HEK293 cells assessed as inhibition of [1,2,-3H]-cortisone to [3H]cortisol preincubated at 10 uM for 10 mins before substrate addition by scintillation counting. It counts as cell-based. The procedure, abridged: (§4)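 Lysates of HEK-293 cells expressing human 11βHSD1, in buffer with 1 mM MgCl2, 250 mM sucrose and 20 mM Tris–HCl pH 7.4, sonicated and used at once. Incubated 10 min at 37 °C with 200 nM [1,2-3H]cortisone and 500 µM NADPH. Stopped with excess unlabeled cortisone/cortisol in methanol, then TLC separation and scintillation counting for substrate conversion. Three independent experiments.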
Target sequence in this assay (P28845 whole entry, looked up): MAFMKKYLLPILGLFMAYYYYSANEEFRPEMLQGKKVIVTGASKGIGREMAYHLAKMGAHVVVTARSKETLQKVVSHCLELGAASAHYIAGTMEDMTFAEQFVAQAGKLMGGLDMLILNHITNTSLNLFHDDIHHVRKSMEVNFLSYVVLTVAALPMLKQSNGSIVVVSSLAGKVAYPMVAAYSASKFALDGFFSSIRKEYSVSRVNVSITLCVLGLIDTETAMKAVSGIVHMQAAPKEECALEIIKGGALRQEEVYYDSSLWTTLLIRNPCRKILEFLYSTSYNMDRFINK

Test [5] has as its target T4, 11-beta-hydroxysteroid dehydrogenase 1. Put plainly: Inhibition of human recombinant 11beta-HSD1 expressed in HEK293 cells assessed as inhibition of [1,2,-3H]-cortisone to [3H]cortisol preincubated for 10 mins before substrate addition by scintillation counting. It is filed as cell-based. The procedure, abridged: as §4
Target sequence in this assay (P28845 whole entry): as the sequence (P28845 whole entry, looked up) above
Test [6] has as its target T2, Mineralocorticoid receptor (Homo sapiens). The test is described as §1. It is filed as cell-based. The note with it: HEK293. The procedure, abridged:
as §2

Test [7] deals with T1, Mineralocorticoid receptor. As to the kind of experiment: Transactivation of wild-type human recombinant mineralocorticoid receptor expressed in COS7 cells after 24 hrs by luciferase reporter gene assay. It is filed as cell-based, COS-7. In general terms: In a reporter assay the amount or activity of a reporter protein is the signal.
For test [8], the target named is T1, Mineralocorticoid receptor. Described as §3. It counts as cell-based, HEK293. The procedure, abridged:
as §2

Consider `CC(=O)[C@H]1CC[C@H]2[C@@H]3CCC4=CC(=O)CC[C@]4(C)[C@H]3[C@@H](N=[N+]=[N-])C[C@]12C` [11BETA-AZIDOPROGESTERONE], for which, in test [1], the IC50 (usually the concentration that gives 50% inhibition) is 3.5 µM. For the same compound, in test [2], the outcome was inactive.
In the case of `CC(=O)[C@H]1CC[C@H]2[C@@H]3CCC4=CC(=O)CC[C@]4(C)[C@H]3[C@@H](NC[C@H]3COC(C)(C)N3C(=O)OC(C)(C)C)C[C@]12C`, in test [3], the IC50 was found to be 5850 nM. Also, in test [4], the inhibition (usually the drop in the measured response relative to a control, in per cent) is less than 70%.
For the compound `CCOC(=O)/C(CN[C@H]1C[C@]2(C)[C@@H](C(C)=O)CC[C@H]2[C@@H]2CCC3=CC(=O)CC[C@]3(C)[C@H]21)=N\O`, the figures for the IC50 in test [3] and in test [5] were 1050 nM and 640 nM, respectively. Further, in test [4], the inhibition is greater than 70%.
For the compound `CC(=O)[C@H]1CC[C@H]2[C@@H]3CCC4=CC(=O)CC[C@]4(C)[C@H]3[C@@H](O)C[C@]12C` [11BETA-HYDROXYPROGESTERONE], in test [6], the inhibition entry is “inactive”. Besides, the IC50 in test [5] is 1160 nM. Further, the EC50 (usually the midpoint of the concentration-response curve) in test [7] was determined as 50 nM; in test [8], 14 µM. In addition, the inhibition in test [4] is greater than 70%.
In the case of `CC(=O)[C@H]1CC[C@H]2[C@@H]3CCC4=CC(=O)CC[C@]4(C)[C@H]3[C@H](O)C[C@]12C`, in test [5], the IC50 is 630 nM. Moreover, the inhibition in test [4] is greater than 70%.
With `CC(=O)[C@H]1CC[C@H]2[C@@H]3CCC4=CC(=O)CC[C@]4(C)[C@H]3[C@@H](N)C[C@]12C` [11BETA-AMINOPROGESTERONE], in test [3], the IC50 was determined as 2200 nM.
Regarding `CC(=O)[C@H]1CC[C@H]2[C@@H]3CCC4=CC(=O)CC[C@]4(C)[C@H]3[C@@H](NC[C@H](N)C(=O)O)C[C@]12C`, the IC50 in test [3] came out at 6760 nM. In test [4], the inhibition is less than 70%.
`CC(=O)[C@H]1CC[C@H]2[C@@H]3CCC4=CC(=O)CC[C@]4(C)[C@H]3[C@@H](NS(=O)(=O)c3ccccc3[N+](=O)[O-])C[C@]12C`: in test [1], the IC50 worked out at 10.9 µM. Also, the result in test [2] was inactive.
As for `CC(=O)[C@H]1CC[C@H]2[C@@H]3CCC4=CC(=O)CC[C@]4(C)[C@H]3[C@@H](NCC(=O)O)C[C@]12C`, the IC50 in test [3] turned out to be 2690 nM.
Regarding `CC(=O)[C@H]1CC[C@H]2[C@@H]3CCC4=CC(=O)CC[C@]4(C)[C@H]3[C@@H](NC[C@@H](CO)NC(=O)OC(C)(C)C)C[C@]12C`, the IC50 in test [3] came out at 4210 nM. The inhibition in test [4] is less than 70%.
`CC(=O)[C@H]1CC[C@H]2[C@@H]3CCC4=CC(=O)CC[C@]4(C)[C@H]3[C@@H](NC[C@@H](N)C(=O)O)C[C@]12C`: the inhibition result in test [6] is “inactive”. For the same compound, the EC50 in test [8] amounted to 4.1 µM.
For the compound `CC(=O)[C@H]1CC[C@H]2[C@@H]3CCC4=CC(=O)CC[C@]4(C)[C@H]3[C@@H](NCC(=O)OC(C)(C)C)C[C@]12C`, the IC50 in test [3] is 2410 nM.
